The pIC50 is the IC50 on a negative log10 scale, so that one unit is a factor of ten.

pIC50: −log10 of the molar value.

Tested on in the first test: not listed separately
Description: Inhibition of T3SS-mediated translocation in Pseudomonas aerguinosa PA99U co-expressing PcrV and PopB/PopD assessed as inhibition of ExoU-mediated lysis of co-incubated CHO cells by LDH release assay. The class given is cell-based. To be noted: Pseudomonas aeruginosa. The essentials: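 CHO cells co-incubated with P. aeruginosa PA99U33 plus compound, with procedure otherwise per earlier work. ExoU-mediated CHO lysis read out as LDH release. A parallel run without bacteria gave CHO cytotoxicity (CC50).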
A general note: Release of lactate dehydrogenase indicates damage to the cell membrane.
On to `CC(Oc1ccc(Cl)cc1Cl)C(=O)NCc1ccc2sccc2c1` (centres undefined), for which the pIC50 is 5.28.

Biological target in a further test: not listed separately
Description: Inhibition of T3SS-mediated secretion of an ExoS-beta-lactamase fusion protein into the culture medium in Pseudomonas aerguinosa MDM973 assessed as inhibition of nitrocefin hydrolysis by secretion assay. Further details: species or system Pseudomonas aeruginosa.
Conditions: not given
The essentials:
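ExoS-βLA fusion protein secreted by strain MDM973, detected as hydrolysis of chromogenic nitrocefin by the externalized enzyme. Absorbance read at 490 nm. Percent inhibition calculated relative to drug-free (0%) and uninduced controls (no ExoS-βLA secreted; 100%).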
As to `O=C(COc1ccc(Cl)cc1Cl)NCc1ccc2c(c1)OCO2`, the pIC50 is under 4.00. The same measure, in the same setting: the result for `CC(C)(Oc1ccc(Cl)cc1Cl)C(=O)NCc1ccc2c(c1)OCO2` reads under 4.00; that for `CCCC(Oc1ccc(Cl)cc1Cl)C(=O)NCc1ccc2c(c1)OCO2` (centres undefined), under 4.00; that for `CC(C)C(Oc1ccc(Cl)cc1Cl)C(=O)NCc1ccc2c(c1)OCO2` (centres undefined), under 4.00.

`CC(Oc1ccc(Cl)cc1F)C(=O)NCc1ccc2c(c1)OCO2` (centres undefined): the pIC50 was under 4.00. The same measure, in the same setting: for `CC(Oc1ccc(F)cc1F)C(=O)NCc1ccc2c(c1)OCO2` (centres undefined) the value was under 4.00; for `CC(Oc1ccc(C#N)cc1Cl)C(=O)NCc1ccc2c(c1)OCO2` (centres undefined), under 4.00; for `COc1ccc(OC(C)C(=O)NCc2ccc3c(c2)OCO3)c(Cl)c1` (centres undefined), under 4.00. The same measure, in the same setting: for `CC(C(=O)NCc1ccc2c(c1)OCO2)S(=O)(=O)c1ccc(Cl)cc1Cl` (centres undefined) the value was under 4.00; for `CC(C(=O)NCc1ccc(F)cc1)S(=O)(=O)c1ccc(Cl)cc1Cl` (centres undefined), under 4.00; for `CC(Cc1ccc(Cl)cc1Cl)C(=O)NCc1ccc2c(c1)OCO2` (centres undefined), under 4.00.

As to `CC(Cc1ccc(Cl)cc1Cl)C(=O)NCc1ccc(F)cc1` (centres undefined), the pIC50 was under 4.00. On the same count and under the same terms, for `CC(Oc1ccc(Cl)cc1Cl)C(=O)NC(C(=O)O)c1ccc(F)cc1` (centres undefined) the value was under 4.00; for `CC(Oc1ccc(Cl)cc1Cl)C(=O)Nc1ccc(F)cc1` (centres undefined), under 4.00. Still for that read-out and setting: for `CC(Oc1ccc(Cl)cc1Cl)C(=O)NCCCc1ccc(F)cc1` (centres undefined) the value was under 4.00. On the same count and under the same terms, the result for `CC(Oc1ccc(Cl)cc1Cl)C(=O)N(C)Cc1ccc(F)cc1` (centres undefined) reads 4.55; that for `CC(Oc1ccc(Cl)cc1Cl)C(=O)OCc1ccc(F)cc1` (centres undefined), under 4.00. Take `CC(Oc1ccc(Cl)cc1Cl)C(=O)OCCc1ccc(F)cc1` (centres undefined): the negative-log IC50 (pIC50) is under 4.00. Take `CC(Oc1ccc(Cl)cc1Cl)C(=O)CCc1ccc(F)cc1` (centres undefined): the pIC50 is under 4.00.

Take `COc1ccccc1CNC(=O)C(C)Oc1ccc(Cl)cc1Cl` (centres undefined): the pIC50 was 4.55. On the same count and under the same terms, for `CC(Oc1ccc(Cl)cc1Cl)C(=O)NCc1ccc2sccc2c1` (centres undefined) the value was 5.22.

A further test relates to CHO. Kind of test: Cytotoxicity against CHO cells by LDH release assay. The format is cell-based. The note with it: Cricetulus griseus. The method, boiled down: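 Assay run in parallel with the T3SS translocation assay, with CHO cells and compound but no P. aeruginosa. Cell death read as LDH release; CC50 derived.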
Compound `CC(Oc1ccc(Cl)cc1Cl)C(=O)NCc1cccc2[nH]ccc12` (centres undefined) showed a negative-log IC50 (pIC50) of 4.62. Still for that read-out and setting: the result for `CCC(Oc1ccc(Cl)cc1Cl)C(=O)NCc1ccc2c(c1)OCO2` (centres undefined) reads 4.17; that for `CC(Oc1ccc(Cl)cc1)C(=O)NCc1ccc2c(c1)OCO2` (centres undefined), 4.19; that for `CC(Oc1ccc(Cl)cc1Cl)C(=O)NCc1ccc(F)cc1` (centres undefined), 4.23. On the same count and under the same terms, the result for `C[C@H](NC(=O)[C@@H](C)Oc1ccc(Cl)cc1Cl)c1ccc(F)cc1` reads 4.49; that for `C[C@@H](Oc1ccc(Cl)cc1Cl)C(=O)N[C@H](C)c1ccc(F)cc1`, 4.01. The same measure, in the same setting: for `CC(Oc1ccc(Cl)cc1Cl)C(=O)NC1(c2ccc(F)cc2)CC1` (centres undefined) the value was 4.55. In turn, `CC(Oc1ccc(Cl)cc1Cl)C(=O)NCCc1ccc(F)cc1` (centres undefined) showed a pIC50 of 4.77. Still for that read-out and setting: for `CC(Oc1ccc(Cl)cc1Cl)C(=O)NNc1ccc(F)cc1` (centres undefined) the value was 4.46. Same read-out and setting: the result for `CC(Oc1ccc(Cl)cc1Cl)C(=O)NNCc1ccc(F)cc1` (centres undefined) reads 4.51; that for `CC(Oc1ccc(Cl)cc1Cl)C(=O)NOCc1ccc(F)cc1` (centres undefined), 4.23.

`CC(Oc1ccc(Cl)cc1Cl)C(=O)NCc1ccccc1` (centres undefined) gave a pIC50 of 4.02. The same measure, in the same setting: the result for `CC(Oc1ccc(Cl)cc1Cl)C(=O)NCc1cccc(F)c1` (centres undefined) reads 4.57; that for `CC(Oc1ccc(Cl)cc1Cl)C(=O)NCc1ccccc1F` (centres undefined), 4.33; that for `CC(Oc1ccc(Cl)cc1Cl)C(=O)NCc1ccc(Cl)cc1` (centres undefined), 4.41. Same read-out and setting: the result for `CC(Oc1ccc(Cl)cc1Cl)C(=O)NCc1cccc(Cl)c1` (centres undefined) reads 4.72; that for `Cc1ccc(CNC(=O)C(C)Oc2ccc(Cl)cc2Cl)cc1` (centres undefined), 4.60. Same read-out and setting: for `Cc1cccc(CNC(=O)C(C)Oc2ccc(Cl)cc2Cl)c1` (centres undefined) the value was 4.35.

Take `COc1ccc(CNC(=O)C(C)Oc2ccc(Cl)cc2Cl)cc1` (centres undefined): the negative-log IC50 (pIC50) is 4.15.

`COc1ccc(CNC(=O)C(C)Oc2ccc(Cl)cc2Cl)cc1OC` (centres undefined) showed a negative logarithm of the IC50 (pIC50) of 4.44. Same read-out and setting: for `CC(Oc1ccc(Cl)cc1Cl)C(=O)NCc1ccc2sccc2c1` (centres undefined) the value was 4.52; for `CC(Oc1ccc(Cl)cc1Cl)C(=O)NCc1ccc2occc2c1` (centres undefined), 4.96. The same measure, in the same setting: the result for `CC(Oc1ccc(Cl)cc1Cl)C(=O)NCc1ccc2cc[nH]c2c1` (centres undefined) reads 5.03. `CC(Oc1ccc(Cl)cc1Cl)C(=O)NCc1cc2ccccc2[nH]1` (centres undefined) showed a pIC50 of 4.92. On the same count and under the same terms, for `CC(Oc1ccc(Cl)cc1Cl)C(=O)NCc1ccc2c(ccn2C)c1` (centres undefined) the value was 5.20. On the same count and under the same terms, the result for `CC(Oc1ccc(Cl)cc1Cl)C(=O)NCc1cnc2[nH]ccc2c1` (centres undefined) reads 4.68. Same read-out and setting: the result for `CC[C@@H](Oc1ncc(Cl)cc1Cl)C(=O)NC(CO)c1ccc(F)cc1` (some centres undefined) reads 4.12.

(Values after ChEMBL document CHEMBL3397026, “Synthesis and structure-activity relationships of novel phenoxyacetamide inhibitors of the Pseudomonas aeruginosa type III secretion system (T3SS)” (Bioorg Med Chem, 2015).)
